Here are results for 84 variants from the RNAGym collection of RNA variant scans (doi:10.1038/s41586-018-0170-7).

B1: tRNA (parent)
chain: GUUCCGUUGGCGUAAUGGUAACGCGUCUCCCUCCUAAGGAGAAGACUGCGGGUUCGAGUCCCGUACGGAACG

Variants of B1 are the subject of this data set. As to the kind of experiment: yeast fitness, log relative to wild type (ln ratio); higher = fitter; tRNA-Arg(CCU), competitive growth, 37 C, 1 M NaCl. The essentials: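 Fitness is the natural log of a genotype's generation count divided by that of the wild type. A combinatorial library of tRNA-Arg(CCU) variants sat on a HIS3 centromeric plasmid in BY4742 lacking the chromosomal gene, from two independent transformations. Pools grew 4 generations in SC-HIS at 30 °C, then ~6.5 generations (~26.5 h) in SC-HIS 1M NaCl at 37 °C, with three outputs per input. Generations came from OD-scaled log2 output/input frequency, inverse-variance weighted across replicates, with variants counted by 125 bp paired-end Illumina sequencing.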
As to G6U A43C C66A A69G A70G C71U, the “yeast fitness (ln)” value is -0.299.

Regarding G1A U2G G6U C46U C66A A70G, the “yeast fitness (ln)” value is -0.258.

Take G1A U2G G6U C46U C66A A70U: the “yeast fitness (ln)” value is -0.234.

As to G6A C27U A43C A70G C71U, the “yeast fitness (ln)” value is -0.304.

As for G1A U2C G6U C66A A69G A70G, the “yeast fitness (ln)” value was -0.126.

Take U2C G6U C27U C46U C66A A70U: the “yeast fitness (ln)” value is -0.29.

With G1A G6A A43C C46U C66U A69G A70U C71U, the “yeast fitness (ln)” value was -0.4.

As for G1A U2G G6U C27U C66A A70U, the “yeast fitness (ln)” value was -0.27.

Turning to G1A U2G G6U C27U C66A A70G, the “yeast fitness (ln)” value was -0.268.

On to U2G G6A A43C C66A A70U, for which the “yeast fitness (ln)” value was -0.12.

For G1A U2G C27U A70U, the “yeast fitness (ln)” value is -0.33.

For G1A U2C G6A A43C C46U C66U A70G C71U, the “yeast fitness (ln)” value is -0.015.

As for U2C G6U A43C C46U C66U A70U C71U, the “yeast fitness (ln)” value was -0.254.

Take G1A U2C C27U A43C A69G C71U: the “yeast fitness (ln)” value is -0.173.

For G1A U2C C27U C66U A70G C71U, the “yeast fitness (ln)” value was -0.127.

For the variant G1A U2C G6U C27U A43C C66A A70G C71U, the “yeast fitness (ln)” value is -0.0539.

As for G1A U2C G6U A43C C46U A70G C71U, the “yeast fitness (ln)” value is -0.359.

For U2G G6U C27U C46U A70U C71U, the “yeast fitness (ln)” value is -0.171.

Take U2C G6U A43C A70G: the “yeast fitness (ln)” value is -0.188.

Consider U2G G6U A43C C66A A69G A70G, for which the “yeast fitness (ln)” value is -0.256.

Turning to U2G G6U A43C C66A A69G A70U, the “yeast fitness (ln)” value is -0.185.

With U2G C27U A43C C46U C66U A69G A70U, the “yeast fitness (ln)” value is -0.221.

With G6A C46U C66A A69G A70U, the “yeast fitness (ln)” value was -0.178.

As for G1A C27U C66A A69G A70U C71U, the “yeast fitness (ln)” value is -0.303.

For the variant G1A U2G C27U A43C C46U C66U A70U, the “yeast fitness (ln)” value was -0.214.

G1A G6A C46U C71U: the “yeast fitness (ln)” value was -0.109.

G1A U2C G6U C46U C71U: the “yeast fitness (ln)” value is -0.111.

For U2G C27U A43C C46U C66U A69G, the “yeast fitness (ln)” value is -0.231.

Consider G1A U2G G6U C27U A43C C66U A69G A70U C71U, for which the “yeast fitness (ln)” value was -0.54.

As for G6U C46U C66U A70U C71U, the “yeast fitness (ln)” value was -0.302.

With G1A U2C G6U A43C C66A A70G, the “yeast fitness (ln)” value was -0.0507.

Consider U2G G6U C27U C66A A70U C71U, for which the “yeast fitness (ln)” value is -0.275.

On to G6A C27U A43C C46U C66A A70U, for which the “yeast fitness (ln)” value was -0.193.

As to G1A C27U A43C C66U A69G A70U C71U, the “yeast fitness (ln)” value is -0.505.

Take G6A A43C A69G C71U: the “yeast fitness (ln)” value was -0.29.

On to U2C C27U C46U C66U A70U C71U, for which the “yeast fitness (ln)” value is -0.199.

As to U2G G6A C46U C66A A69G A70U C71U, the “yeast fitness (ln)” value is -0.382.

Take G1A C27U C66U A70U: the “yeast fitness (ln)” value is -0.152.

C27U A43C C66U A69G A70U C71U: the “yeast fitness (ln)” value was -0.37.

C27U C66U A69G: the “yeast fitness (ln)” value is -0.241.

In the case of G1A U2G G6U A43C C66A C71U, the “yeast fitness (ln)” value was -0.265.

Regarding U2C G6U A69G A70U, the “yeast fitness (ln)” value was -0.117.

For the variant G1A U2G C27U A43C C46U C66U A69G A70U C71U, the “yeast fitness (ln)” value is -0.5.

With C27U C66U C71U, the “yeast fitness (ln)” value was -0.173.

In the case of G1A U2C G6A C27U A43C C46U A70G C71U, the “yeast fitness (ln)” value was -0.149.

Regarding G1A U2G G6A C27U A43C A70G C71U, the “yeast fitness (ln)” value is -0.344.

U2C C66A A70G C71U: the “yeast fitness (ln)” value was -0.196.

With C27U C66U A69G A70G C71U, the “yeast fitness (ln)” value was -0.262.

For the variant U2G G6A C27U C66U A70G, the “yeast fitness (ln)” value is -0.227.

In the case of U2C C66U A69G A70G, the “yeast fitness (ln)” value was -0.0264.

Turning to C27U C66U A69G A70U, the “yeast fitness (ln)” value is -0.143.

On to G1A G6U A43C C66U A69G A70U C71U, for which the “yeast fitness (ln)” value is -0.433.

Regarding A43C C66U A70U C71U, the “yeast fitness (ln)” value was -0.358.

Consider G1A U2C A43C C46U C66U A69G A70G C71U, for which the “yeast fitness (ln)” value is -0.417.

As to G1A G6U C27U A43C C46U A70G C71U, the “yeast fitness (ln)” value is -0.321.

U2C G6U C27U C66A A69G A70U C71U: the “yeast fitness (ln)” value was -0.525.

For U2C G6U C27U A43C C46U C66A A70U C71U, the “yeast fitness (ln)” value is -0.164.

For U2G C27U A43C C46U C66A A69G A70U, the “yeast fitness (ln)” value is -0.175.

Regarding G1A U2G G6A C27U C46U C71U, the “yeast fitness (ln)” value was -0.182.

Consider U2G G6A C27U A70G, for which the “yeast fitness (ln)” value was -0.112.

With U2C C27U C46U C66U A69G C71U, the “yeast fitness (ln)” value is -0.243.

For G1A U2C G6A A43C C66U A70G, the “yeast fitness (ln)” value was -0.12.

In the case of G1A U2G G6A A43C C46U A69G A70U, the “yeast fitness (ln)” value is -0.0779.

As to G1A U2C C66U A69G A70U, the “yeast fitness (ln)” value is -0.245.

For the variant G6U C27U A43C C46U C66A A69G A70U, the “yeast fitness (ln)” value was -0.462.

Turning to C27U C46U A69G A70U C71U, the “yeast fitness (ln)” value was -0.248.

On to G6U C27U C46U C66U, for which the “yeast fitness (ln)” value is -0.209.

Turning to U2C G6A A69G A70G, the “yeast fitness (ln)” value is -0.0526.

As for G6A C27U A43C C46U C66A A69G A70G, the “yeast fitness (ln)” value was -0.229.

In the case of G1A G6U C27U C66U A69G A70U C71U, the “yeast fitness (ln)” value is -0.45.

Consider G6A A43C C66U A69G A70U C71U, for which the “yeast fitness (ln)” value is -0.295.

Turning to G1A A43C C71U, the “yeast fitness (ln)” value is -0.0202.

Take G1A U2G C66U A69G A70G C71U: the “yeast fitness (ln)” value is -0.165.

As to U2G C46U A70U C71U, the “yeast fitness (ln)” value is -0.0115.

Consider G1A U2C G6U C27U A43C A70G C71U, for which the “yeast fitness (ln)” value was -0.22.

Take G1A U2G G6U C27U A43C C46U C66A A69G A70U C71U: the “yeast fitness (ln)” value was -0.431.

G6U A43C C46U C66U A70G: the “yeast fitness (ln)” value was -0.205.

As to U2G G6A C27U A69G A70G C71U, the “yeast fitness (ln)” value was -0.245.

U2G G6A C27U C66U C71U: the “yeast fitness (ln)” value is -0.238.

On to U2C G6U A70G C71U, for which the “yeast fitness (ln)” value was -0.0899.

In the case of U2G C27U C66A C71U, the “yeast fitness (ln)” value is -0.148.

In the case of G1A U2G C27U C46U C66A C71U, the “yeast fitness (ln)” value is -0.0936.

On to U2C G6A C27U A70U, for which the “yeast fitness (ln)” value is -0.0574.

As for G6A A70U, the “yeast fitness (ln)” value is -0.0535.
